In ChEMBL document CHEMBL4665863 (Bioorg Med Chem, 2020):
≈ marks a conversion by molar mass, not a printed value. Calls of active or inactive are those of the source. The rule behind the calls is not given here.

What was measured:
Staphylococcus aureus [1] = test: Antibacterial activity against Staphylococcus aureus ATCC25923 incubated for 24 hrs by CLSI-based broth microdilution method; type: functional
Bacillus pumilus = test: Antibacterial activity against Bacillus pumilus CMCC63202 incubated for 24 hrs by CLSI-based broth microdilution method; type: functional
Staphylococcus aureus [2] = test: Antibacterial activity against methicillin-resistant Staphylococcus aureus ATCC43300 incubated for 24 hrs by CLSI-based broth microdilution method; type: functional
Pseudomonas aeruginosa = test: Antibacterial activity against Pseudomonas aeruginosa ATCC27853 incubated for 24 hrs by CLSI-based broth microdilution method; type: functional
Escherichia coli = test: Antibacterial activity against Escherichia coli ATCC25922 incubated for 24 hrs by CLSI-based broth microdilution method; type: functional; conditions: ATCC 25922
Bacillus subtilis [3] = test: Antibacterial activity against Bacillus subtilis ATCC9372 incubated for 24 hrs by CLSI-based broth microdilution method; type: functional
Staphylococcus aureus [4] = test: Antibacterial activity against Staphylococcus aureus clinical isolate incubated for 24 hrs by CLSI-based broth microdilution method; type: functional
Staphylococcus aureus [5] = test: Antibacterial activity against penicillin-resistant Staphylococcus aureus incubated for 24 hrs by CLSI-based broth microdilution method; type: functional
Bacillus subtilis [6] = test: Inhibition of ftsZ in Bacillus subtilis assessed as increase in enzyme polymerization kinetics at 5 ug/ml measured for 30 mins by microtiter plate-based light scattering assay; conditions: dose 5.0 µg/ml
How it was run: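 Purified recombinant B. subtilis FtsZ was used. Polymerization was followed as light scattering in microtiter plates, read as time-dependent absorbance at 340 nm at several compound concentrations. Vehicle, CIP and LIN served as controls.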

Bacillus subtilis [7] = test: Inhibition of ftsZ in Bacillus subtilis assessed as increase in enzyme polymerization kinetics at 10 ug/ml measured for 30 mins by microtiter plate-based light scattering assay; conditions: dose 10.0 µg/ml
Staphylococcus aureus [8] = test: Bactericidal activity against methicillin-resistant Staphylococcus aureus ATCC43300 assessed as reduction in number of colony forming units incubated for 24 hrs followed by re-plating and reincubation on tryptic soy agar plate for 24 hrs; type: functional
Staphylococcus aureus [9] = test: Bactericidal activity against penicillin-resistant Staphylococcus aureus assessed as reduction in number of colony forming units incubated for 24 hrs followed by re-plating and reincubation on tryptic soy agar plate for 24 hrs; type: functional
Staphylococcus aureus [10] = test: Bactericidal activity against Staphylococcus aureus ATCC25923 assessed as reduction in number of colony forming units incubated for 24 hrs followed by re-plating and reincubation on tryptic soy agar plate for 24 hrs; type: functional
Staphylococcus aureus [11] = test: Bactericidal activity against Staphylococcus aureus clinical isolate assessed as reduction in number of colony forming units incubated for 24 hrs followed by re-plating and reincubation on tryptic soy agar plate for 24 hrs; type: functional
Staphylococcus aureus [12] = test: In-vivo antibacterial activity against Staphylococcus aureus infected in KM mouse model assessed as reduction in bacterial load in blood at 10 mg/kg, iv administered thrice daily and measured after 48 hrs; type: functional, organism-based
How it was run: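 Groups of four KM mice (average 20 g) were infected i.v. with 8.5 × 10⁸ CFU of a clinical S. aureus isolate resistant to CIP and ERY, in 0.15 mL saline. Treatment was 10 mg/kg i.v. three times daily. Vehicle was 2% DMAC, 30% PEG400/PG (1:1) and 5% HPβCD in water; vehicle and LIN arms were included. At 48 h, retro-orbital blood (0.1 mL) was plated on TSA for CFU counts.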

Row | SMILES | MIC (Staphylococcus aureus [1]) [µg/mL] | MIC (Bacillus pumilus) [µg/mL] | MIC (Staphylococcus aureus [2]) [µg/mL] | MIC (Pseudomonas aeruginosa) [µg/mL] | MIC (Escherichia coli) [µg/mL] | MIC (Bacillus subtilis [3]) [µg/mL] | MIC (Staphylococcus aureus [4]) [µg/mL] | MIC (Staphylococcus aureus [5]) [µg/mL] | FtsZ polymerization increase (active/inactive call) (Bacillus subtilis [6]) | inhibition (Bacillus subtilis [7]) | MBC (Staphylococcus aureus [8]) [µg/mL] | MBC (Staphylococcus aureus [9]) [µg/mL] | MBC (Staphylococcus aureus [10]) [µg/mL] | MBC (Staphylococcus aureus [11]) [µg/mL] | Activity (Staphylococcus aureus [12])
1 | CC(C)(C)c1ccc(C2=NOC(COc3ccc(F)c(C(N)=O)c3F)C2)cc1 (centres undefined) | 4 (≈ 10.3 µM) | ≤ 0.125 | 2 (≈ 5.15 µM) | > 64 | > 64 | 0.25 (≈ 0.644 µM) | 4 (≈ 10.3 µM) | 4 (≈ 10.3 µM) |  |  |  |  |  |  | 
2 | CCCCc1ccc(C2=NO[C@H](COc3ccc(F)c(C(N)=O)c3F)C2)cc1 | 0.25 (≈ 0.644 µM) | ≤ 0.125 | ≤ 0.125 | > 64 | > 64 | ≤ 0.125 | ≤ 0.125 | 0.25 (≈ 0.644 µM) | Active |  |  |  |  |  | 
3 | O=C(O)c1cn(C2CC2)c2cc(N3CCNCC3)c(F)cc2c1=O |  |  |  |  |  |  |  |  |  | inactive |  |  |  |  | 
4 | CCCCc1ccc(-c2cc(COc3ccc(F)c(C(N)=O)c3F)on2)cc1 |  |  |  |  |  |  |  |  | Active |  |  |  |  |  | 
5 | NC(=O)c1c(F)ccc(OCC2=NOC(c3ccc(Cl)cc3Cl)C2)c1F (centres undefined) | 32 (≈ 79.8 µM) | 0.5 (≈ 1.25 µM) | 16 (≈ 39.9 µM) | > 64 | > 64 | 2 (≈ 4.99 µM) | 16 (≈ 39.9 µM) | 32 (≈ 79.8 µM) |  |  |  |  |  |  | 
6 | CCCCc1ccc(C2=NO[C@@H](COc3ccc(F)c(C(N)=O)c3F)C2)cc1 | 4 (≈ 10.3 µM) | 0.5 (≈ 1.29 µM) | 2 (≈ 5.15 µM) | > 64 | > 64 | 0.25 (≈ 0.644 µM) | 2 (≈ 5.15 µM) | 1 (≈ 2.57 µM) | Active |  |  |  |  |  | 
7 | NC(=O)c1c(F)ccc(OCC2=NOC(c3cccc(Cl)c3)C2)c1F (centres undefined) | > 64 | > 64 | > 64 | > 64 | > 64 | 64 (≈ 175 µM) |  | > 64 |  |  |  |  |  |  | 
8 | CCOc1cccc(C2CC(COc3ccc(F)c(C(N)=O)c3F)=NO2)c1 (centres undefined) | > 64 | > 64 | > 64 | > 64 | > 64 | 64 (≈ 170 µM) |  | > 64 |  |  |  |  |  |  | 
9 | CCCOc1cccc(C2=NOC(COc3ccc(F)c(C(N)=O)c3F)C2)c1 (centres undefined) | 16 (≈ 41 µM) | 2 (≈ 5.12 µM) | 16 (≈ 41 µM) | > 64 | > 64 | 4 (≈ 10.2 µM) |  | 32 (≈ 82 µM) |  |  |  |  |  |  | 
10 | NC(=O)c1c(F)ccc(OCC2=NOC(c3ccc(Cl)c(Cl)c3)C2)c1F (centres undefined) | > 64 | > 64 | > 64 | > 64 | > 64 | 16 (≈ 39.9 µM) |  | > 64 |  |  |  |  |  |  | 
11 | N#Cc1ccc(C2=NOC(COc3ccc(F)c(C(N)=O)c3F)C2)cc1 (centres undefined) | > 64 | > 64 | > 64 | > 64 | > 64 | 32 (≈ 89.6 µM) |  | > 64 |  |  |  |  |  |  | 
12 | NC(=O)c1c(F)ccc(OCc2nc3cc(Cl)cnc3s2)c1F | 1 (≈ 2.81 µM) | 0.5 (≈ 1.41 µM) | 1 (≈ 2.81 µM) | > 64 | > 64 | 0.5 (≈ 1.41 µM) | 1 (≈ 2.81 µM) | 1 (≈ 2.81 µM) |  |  |  |  |  |  | 
13 | NC(=O)c1c(F)ccc(OCC2=NOC(c3ccc(F)cc3)C2)c1F (centres undefined) | > 64 | 64 (≈ 183 µM) | > 64 | > 64 | > 64 | 16 (≈ 45.7 µM) |  | > 64 |  |  |  |  |  |  | 
14 | NC(=O)c1c(F)ccc(OCC2CC(c3ccc(Br)cc3)=NO2)c1F (centres undefined) | 32 (≈ 77.8 µM) | 4 (≈ 9.73 µM) | 32 (≈ 77.8 µM) | > 64 | > 64 | 2 (≈ 4.86 µM) |  | 32 (≈ 77.8 µM) |  |  |  |  |  |  | 
15 | COc1ccccc1C1=NOC(COc2ccc(F)c(C(N)=O)c2F)C1 (centres undefined) | > 64 | > 64 | > 64 | > 64 | > 64 | > 64 |  | > 64 |  |  |  |  |  |  | 
16 | CC(=O)NC[C@H]1CN(c2ccc(N3CCOCC3)c(F)c2)C(=O)O1 [LINEZOLID] |  | 1 (≈ 2.96 µM) |  | > 64 | > 64 | 0.5 (≈ 1.48 µM) | 1 (≈ 2.96 µM) | 1 (≈ 2.96 µM) |  | inactive | > 64 | > 64 | > 64 | 64 (≈ 190 µM) | Active
17 | NC(=O)c1c(F)ccc(OCC2=NOC(c3ccc(Cl)cc3)C2)c1F (centres undefined) | 64 (≈ 175 µM) | 16 (≈ 43.6 µM) | 32 (≈ 87.3 µM) | > 64 | > 64 | 4 (≈ 10.9 µM) |  | 64 (≈ 175 µM) |  |  |  |  |  |  | 
18 | NC(=O)c1c(F)ccc(OCC2CC(c3ccc(Cl)c(Cl)c3)=NO2)c1F (centres undefined) | > 64 | > 64 | > 64 | > 64 | > 64 | 2 (≈ 4.99 µM) |  | > 64 |  |  |  |  |  |  | 
19 | CC[C@H]1OC(=O)[C@H](C)[C@@H](O[C@H]2C[C@@](C)(OC)[C@@H](O)[C@H](C)O2)[C@H](C)[C@@H](O[C@@H]2O[C@H](C)C[C@H](N(C)C)[C@H]2O)[C@](C)(O)C[C@@H](C)C(=O)[C@H](C)[C@@H](O)[C@]1(C)O [ERYTHROMYCIN] | ≤ 0.125 | ≤ 0.125 | > 64 | 32 (≈ 43.6 µM) | 16 (≈ 21.8 µM) | ≤ 0.125 | > 64 |  |  |  |  |  |  |  | 
20 | CCOc1ccccc1C1CC(COc2ccc(F)c(C(N)=O)c2F)=NO1 (centres undefined) | > 64 | > 64 | > 64 | > 64 | > 64 | > 64 |  | > 64 |  |  |  |  |  |  | 
21 | NC(=O)c1c(F)ccc(OCC2=NOC(c3ccccc3Cl)C2)c1F (centres undefined) | > 64 | 32 (≈ 87.3 µM) | > 64 | > 64 | > 64 | 16 (≈ 43.6 µM) |  | > 64 |  |  |  |  |  |  | 
22 | NC(=O)c1c(F)ccc(OCC2CC(c3ccc4c(c3)OCO4)=NO2)c1F (centres undefined) | 64 (≈ 170 µM) | 16 (≈ 42.5 µM) | 64 (≈ 170 µM) | > 64 | > 64 | 16 (≈ 42.5 µM) |  | 64 (≈ 170 µM) |  |  |  |  |  |  | 
